Results: ChEMBL document CHEMBL1124429, “Heterocyclic analogues of benzamide antiarrhythmic agents” (J Med Chem, 1989)
Active and inactive are the calls of the source.

Legend:
Cavia porcellus [1] = species: Cavia porcellus; assay: Concentration of compound which gives a 20% decrease in contractile force was tested from individual experiment on papillary muscle of guinea pig, activity was expressed as EC-20.; NR is not reached.; format: functional; conditions: Muscle tissue
Procedure, shortened: (§1)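 Contractile force measured in an isolated cardiac muscle preparation. Value is the concentration giving a 20% decrease in force of contraction. NR marks that this decrease was not reached. Values come from individual experiments; for N ≥ 3, the mean is given with the range.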

Canis familiaris [2] = species: Canis familiaris; assay: Maximum percent change in conduction time (CT) at 1 uM concentration tested on Canine ventricular muscle fibre; format: functional, Canis lupus familiaris, Muscle tissue
Procedure, shortened: (§2)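 Canine right ventricular papillary muscle strips were superfused at 36 ± 0.5 °C with saline gassed with 95% O2/5% CO2. Diastolic threshold was found with 2-ms stimuli at 4000 ms cycle length, then pacing at 4× threshold for 60 min equilibration. FRP was measured at 1000 ms cycle length by S1-S2 premature stimulus after every tenth S1. Conduction time came from a bipolar electrogram. Various compound concentrations were tested, one compound per strip, with vehicle controls. Percent change from control was taken at 10 µM, or the maximum change with its concentration; for N ≥ 3, mean with range.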

Canis familiaris [3] = species: Canis familiaris; assay: Maximum percent change in functional refractory period (FRP) at 100 uM on Canine ventricular muscle fibre.; set-up: species or system Canis lupus familiaris, Muscle tissue; procedure, shortened: as §2
Canis familiaris [4] = species: Canis familiaris; assay: Percent change in repolarization at 10 Purkinje fibers; value ranges from 3-4.; format: functional, Canis lupus familiaris, Purkinje fiber
Procedure, shortened: (§3)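 Canine Purkinje fibers were held in oxygenated (95% O2–5% CO2) physiological saline, pH 7.35–7.40, at 36 ± 0.5 °C and paced at 1.0 Hz with 2-ms pulses at twice diastolic threshold. Intracellular microelectrodes (3 M KCl) recorded Vmax and APD95 simultaneously. After up to 1 h of stabilization, compounds were tested from 10^-8 to 10^-3 M with 30 min per concentration. One compound per fiber, with vehicle controls. For N ≥ 3, values are the mean with the range.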

Canis familiaris [5] = species: Canis familiaris; assay: Maximum percent change in repolarization at 10 uM concentration on Canine Purkinje fibers.; format: functional, Canis lupus familiaris, Purkinje fiber
Procedure, shortened: (§4)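 Isolated canine Purkinje fibers were superfused with physiological saline gassed with 95% O2/5% CO2 (pH 7.35–7.40) at 36 ± 0.5 °C. Paced at 1.0 Hz with 2-ms pulses at twice diastolic threshold. After up to 1 h stabilization, compounds were tested over 10^-8 to 10^-3 M, 30 min per concentration, one compound per fiber, with vehicle controls. Intracellular microelectrodes (3 M KCl) recorded Vmax and APD95; maximum percent change from control is reported with its concentration.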

Canis familiaris [6] = species: Canis familiaris; assay: Maximum Percent change from control in the rate of rise of phase 0 of the action potential at 100 uM concentration on Canine Purkinje fibers.; format: Canis lupus familiaris, Purkinje fiber; conditions: dog, in vitro; procedure, shortened: as §4
Canis familiaris [7] = species: Canis familiaris; assay: Maximum percent change in repolarization at 1 uM concentration on Canine Purkinje fibers.; format: functional, Canis lupus familiaris, Purkinje fiber; procedure, shortened: as §4
Canis familiaris [8] = species: Canis familiaris; assay: Percent change from control in the rate of rise of phase 0 of the action potential at 10 uM concentration on Canine Purkinje fibers.; value ranges from -36.0-1.0; set-up: species or system Canis lupus familiaris, Purkinje fiber; conditions: dog, in vitro
Canis familiaris [9] = species: Canis familiaris; assay: Percent change from control in conduction time (CT) at 10 uM concentration tested on Canine ventricular muscle fibre.; M is minimal(<10% change in CT); format: functional; conditions: Canis lupus familiaris, Muscle tissue; procedure, shortened: as §2
Canis familiaris [10] = species: Canis familiaris; assay: Maximum Percent change from control in the rate of rise of phase 0 of the action potential at 30 uM concentration on Canine Purkinje fibers.; set-up: species or system Canis lupus familiaris, Purkinje fiber; conditions: dog, in vitro; procedure, shortened: as §4
Canis familiaris [11] = species: Canis familiaris; assay: Percent change in functional refractory period (FRP) at 10 uM on Canine ventricular muscle fibre.; set-up: species or system Canis lupus familiaris, Muscle tissue
Canis familiaris [12] = species: Canis familiaris; assay: Maximum percent change in repolarization at 0.1 uM concentration on Canine Purkinje fibers.; format: functional, Canis lupus familiaris, Purkinje fiber; procedure, shortened: as §4
Cavia porcellus [13] = species: Cavia porcellus; assay: Concentration of compound which gives a 20% decrease in contractile force was tested on papillary muscle of guinea pig, activity was expressed as EC-20.; format: functional; conditions: Muscle tissue; procedure, shortened: as §1
Canis familiaris [14] = species: Canis familiaris; assay: Percent change in repolarization at 10 Purkinje fibers.; format: functional, Canis lupus familiaris, Purkinje fiber; procedure, shortened: as §3
Canis familiaris [15] = species: Canis familiaris; assay: Maximum percent change in functional refractory period(FRP) of compound (30 uM) was tested on Canine ventricular muscle fibre.; set-up: species or system Canis lupus familiaris, Muscle tissue; procedure, shortened: as §2
Canis familiaris [16] = species: Canis familiaris; assay: Maximum percent change in repolarization at 100 uM concentration on Canine Purkinje fibers.; format: functional, Canis lupus familiaris, Purkinje fiber; procedure, shortened: as §4
Canis familiaris [17] = species: Canis familiaris; assay: Percent change from control in the rate of rise of phase 0 of the action potential at 10 uM concentration on Canine Purkinje fibers.; set-up: species or system Canis lupus familiaris, Purkinje fiber; conditions: dog
Canis familiaris [18] = species: Canis familiaris; assay: Percent change from control in the functional refractory period (FRP) at 10 uM conc. on Canine ventricular muscle fibre.; set-up: species or system Canis lupus familiaris, Muscle tissue; procedure, shortened: as §2
Canis familiaris [19] = species: Canis familiaris; assay: Maximum percent change in conduction time (CT) at 10 uM concentration tested on Canine ventricular muscle fibre; format: functional, Canis lupus familiaris, Muscle tissue; procedure, shortened: as §2
Canis familiaris [20] = species: Canis familiaris; assay: Percent change from control in the rate of rise of phase 0 of the action potential at 10 uM concentration on Canine Purkinje fibers.; value ranges from 0-2; set-up: species or system Canis lupus familiaris, Purkinje fiber; conditions: dog, in vitro
Canis familiaris [21] = species: Canis familiaris; assay: Maximum percent change in functional refractory period (FRP) at 10 uM on Canine ventricular muscle fibre.; set-up: species or system Canis lupus familiaris, Muscle tissue; procedure, shortened: as §2
Canis familiaris [22] = species: Canis familiaris; assay: Percent change in repolarization at 10 Purkinje fibers; value ranges from -3.0-7.0.; format: functional, Canis lupus familiaris, Purkinje fiber; procedure, shortened: as §3
Canis familiaris [23] = species: Canis familiaris; assay: Maximum percent change in conduction time (CT) at 0.1 uM concentration tested on Canine ventricular muscle fibre; format: functional, Canis lupus familiaris, Muscle tissue; procedure, shortened: as §2
Canis familiaris [24] = species: Canis familiaris; assay: Percent change from control in conduction time (CT) at 10 uM concentration tested on Canine ventricular muscle fibre.; value ranges from -11.0-0; format: functional, Canis lupus familiaris, Muscle tissue; procedure, shortened: as §2
Canis familiaris [25] = species: Canis familiaris; assay: The maximum Percent change from control in the rate of rise of phase 0 of the action potential at 1 uM concentration on Canine Purkinje fibers.; set-up: species or system Canis lupus familiaris, Purkinje fiber; conditions: dog; procedure, shortened: as §3
Canis familiaris [26] = species: Canis familiaris; assay: The maximum percent change in action potential (Vmax ) at concentration observed (0.1 uM ) was tested on Canine Purkinje fibers.; set-up: species or system Canis lupus familiaris, Purkinje fiber; conditions: dog, in vitro; procedure, shortened: as §3
Canis familiaris [27] = species: Canis familiaris; assay: Percent change from control in the functional refractory period (FRP) at 10 uM conc. on Canine ventricular muscle fibre.; value ranges from 11-23; set-up: species or system Canis lupus familiaris, Muscle tissue; procedure, shortened: as §2
Canis familiaris [28] = species: Canis familiaris; assay: The maximum Percent change from control in the rate of rise of phase 0 of the action potential at 100 uM concentration on Canine Purkinje fibers.; set-up: species or system Canis lupus familiaris, Purkinje fiber; conditions: dog; procedure, shortened: as §3
Canis familiaris [29] = species: Canis familiaris; assay: Maximum percent change in conduction time (CT) at 100 uM concentration tested on Canine ventricular muscle fibre; format: functional, Canis lupus familiaris, Muscle tissue; procedure, shortened: as §2
Canis familiaris [30] = species: Canis familiaris; assay: Maximum percent change in repolarization at 100 uM concentration on Canine Purkinje fibers.; value ranges from 14-20; format: functional, Canis lupus familiaris, Purkinje fiber; procedure, shortened: as §4
Canis familiaris [31] = species: Canis familiaris; assay: Maximum Percent change from control in the rate of rise of phase 0 of the action potential at 100 uM concentration on Canine Purkinje fibers.; conditions: dog, in vitro
Canis familiaris [32] = species: Canis familiaris; assay: Maximum percent change in repolarization at 30 uM concentration on Canine Purkinje fibers.; format: functional, Canis lupus familiaris, Purkinje fiber; procedure, shortened: as §4
Canis familiaris [33] = species: Canis familiaris; assay: Percent change in repolarization at 10 Purkinje fibers; value ranges from -11- -25.; format: functional, Canis lupus familiaris, Purkinje fiber; procedure, shortened: as §3
Canis familiaris [34] = species: Canis familiaris; assay: Maximum percent change in functional refractory period(FRP) of compound (10 uM) was tested from individual experiment on Canine ventricular muscle fibre.; set-up: species or system Canis lupus familiaris, Muscle tissue; procedure, shortened: as §2
Canis familiaris [35] = species: Canis familiaris; assay: Percent change from control in conduction time (CT) at 10 uM concentration tested on Canine ventricular muscle fibre.; value ranges from -12 - -5; format: functional, Canis lupus familiaris, Muscle tissue; procedure, shortened: as §2
Canis familiaris [36] = species: Canis familiaris; assay: Percent change from control in the rate of rise of phase 0 of the action potential at 10 uM concentration on Canine Purkinje fibers.; value ranges from -21- -37; format: organism-based, Canis lupus familiaris, Purkinje fiber; conditions: dog, in vitro
Canis familiaris [37] = species: Canis familiaris; assay: Percent change from control in the functional refractory period (FRP) at 10 uM conc. on Canine ventricular muscle fibre.; value ranges from -1-20; set-up: species or system Canis lupus familiaris, Muscle tissue; procedure, shortened: as §2
Canis familiaris [38] = species: Canis familiaris; assay: Maximum percent change in conduction time (CT) at 10 uM concentration tested on Canine ventricular muscle fibre; value ranges from -12 - -5; format: functional, Canis lupus familiaris, Muscle tissue; procedure, shortened: as §2
[39] = Maximum Percent change from control in the rate of rise of phase 0 of the action potential at 100 Purkinje fibers.; format: tissue-based, Purkinje fiber; procedure, shortened: as §4
Canis familiaris [40] = species: Canis familiaris; assay: Maximum Percent change from control in the rate of rise of phase 0 of the action potential at 10 uM concentration on Canine Purkinje fibers.; format: functional, Canis lupus familiaris, Purkinje fiber; conditions: dog, in vitro; procedure, shortened: as §4

With `CCN(CC)CCCNC(=O)c1c(C)[nH]c(C)c1C` the EC20 (Cavia porcellus [1]) was “Not reached”, the CT (Canis familiaris [2]) was -3% and the FRP (Canis familiaris [3]) was 16%. For the same compound, the APD95 (Canis familiaris [4]) was 3.7%, the APD95 (Canis familiaris [5]) was 4% and the Vmax (Canis familiaris [6]) was -37%. For the same compound, the APD95 (Canis familiaris [7]) was 6%, the Vmax (Canis familiaris [8]) was -13% and the CT (Canis familiaris [9]) was “Minimal”. It also gave a Vmax (Canis familiaris [10]) of -14%, an FRP (Canis familiaris [11]) of 4% and an APD95 (Canis familiaris [12]) of 5%.

Work on `CCN(CC)CCNC(=O)c1c(C)[nH]c(C)c1C` yielded an EC20 (Cavia porcellus [13]) of 30 µM, an APD95 (Canis familiaris [14]) of 2% and an FRP (Canis familiaris [15]) of 6%. The Vmax (Canis familiaris [6]) was -45%, the APD95 (Canis familiaris [16]) was -5% and the CT (Canis familiaris [9]) was “Minimal”. For the same compound, the Vmax (Canis familiaris [17]; in vivo) was -18%, the FRP (Canis familiaris [18]) was 1% and the CT (Canis familiaris [19]) was -8%.

`CCN(CC)CCNC(=O)c1ccc(NC(C)=O)cc1` [ACECAINIDE] showed a Vmax (Canis familiaris [20]) of 1%, an FRP (Canis familiaris [21]) of 23% and a CT (Canis familiaris [2]) of -9%. The APD95 (Canis familiaris [22]) was 3%, the CT (Canis familiaris [23]) was -11% and the CT (Canis familiaris [24]) was -9.7%. It also gave an FRP (Canis familiaris [3]) of 31%, a Vmax (Canis familiaris [25]) of 2% and a Vmax (Canis familiaris [26]) of 6%. The FRP (Canis familiaris [27]) was 16.8%, the Vmax (Canis familiaris [28]) was 5% and the CT (Canis familiaris [29]) was 6%. For the same compound, the APD95 (Canis familiaris [30]) was 16.3%.

For `CCN(CC)CCNC(=O)c1cc(Cl)c(N)cc1OC` [METOCLOPRAMIDE], the EC20 (Cavia porcellus [13]) was 10 µM, the APD95 (Canis familiaris [14]) was 1% and the FRP (Canis familiaris [3]) was 33%. The APD95 (Canis familiaris [16]) was -17%, the CT (Canis familiaris [9]) was “inactive” and the Vmax (Canis familiaris [17]; in vitro) was -3%. The Vmax (Canis familiaris [31]) was -25%, the CT (Canis familiaris [29]) was 17% and the FRP (Canis familiaris [18]) was 17%.

Compound `CCN(CC)CCCNC(=O)c1cc2cccc(OCc3ccccc3)c2[nH]1` has an APD95 (Canis familiaris [32]) of -38%, an APD95 (Canis familiaris [33]) of -16.3% and an EC20 (Cavia porcellus [13]) of 8 µM. It also gave an FRP (Canis familiaris [34]) of 20%, a CT (Canis familiaris [35]) of -4% and a Vmax (Canis familiaris [36]) of -30.3%. For the same compound, the FRP (Canis familiaris [3]) was 7%, the FRP (Canis familiaris [37]) was 8% and the APD95 (Canis familiaris [5]) was -11%. The APD95 (Canis familiaris [16]) was 18%, the CT (Canis familiaris [38]) was -4% and the Vmax [39] was -79%. The Vmax (Canis familiaris [40]) was -33% and the Vmax (Canis familiaris [10]) was -56%.
